Converted amounts (≈) assume the structure as drawn.
Experiments:
Type in all cases: functional
Escherichia coli [1] = assay: Antibacterial activity against beta-lactamase-positive ESBL-negative Escherichia coli E412 assessed as mutant prevention concentration after overnight incubation
In short: (§1)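 Overnight growth on blood trypticase soy agar (35°C, air) was resuspended in 0.9% saline and counted on drug-free Mueller-Hinton agar. […] Colonies were retested by agar dilution to confirm mutants. MPC was the lowest concentration preventing resistant-mutant growth.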

Klebsiella pneumoniae [2] = assay: Antibacterial activity against beta-lactamase-negative Klebsiella pneumoniae E359 incubated up to 7 days by agar dilution method; conditions: E359, 168 h
Escherichia coli [3] = assay: Antibacterial activity against beta-lactamase-positive ESBL-negative Escherichia coli E430 incubated up to 7 days by agar dilution method; conditions: E430, 168 h
In short: (§2)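 MIC by CLSI agar dilution, with quality-control strains in each run. Beta-lactamase status was set by 30 μg cefazolin Kirby-Bauer disk diffusion. ESBL status was set by cefotaxime and ceftazidime disks (30 μg) with and without clavulanic acid (10 μg).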

Klebsiella pneumoniae [4] = assay: Antibacterial activity against beta-lactamase-negative Klebsiella pneumoniae E420 assessed as mutant prevention concentration after overnight incubation; in short: as §1
Escherichia coli [5] = assay: Antibacterial activity against beta-lactamase-positive ESBL-positive Escherichia coli E465 assessed as mutant prevention concentration after overnight incubation; in short: as §1
Escherichia coli [6] = assay: Antibacterial activity against beta-lactamase-positive ESBL-negative Escherichia coli E484 incubated up to 7 days by agar dilution method; conditions: E484, 168 h
Klebsiella pneumoniae [7] = assay: Antibacterial activity against beta-lactamase-negative Klebsiella pneumoniae E420 incubated up to 7 days by agar dilution method; conditions: E420, 168 h; in short: as §2
Klebsiella pneumoniae [8] = assay: Antibacterial activity against beta-lactamase-negative Klebsiella pneumoniae E417 incubated up to 7 days by agar dilution method; conditions: E417, 168 h; in short: as §2
Klebsiella pneumoniae [9] = assay: Antibacterial activity against beta-lactamase-negative Klebsiella pneumoniae E419 assessed as mutant prevention concentration after overnight incubation; in short: as §1
Escherichia coli [10] = assay: Antibacterial activity against beta-lactamase-positive ESBL-positive Escherichia coli E460 incubated up to 7 days by agar dilution method; conditions: E460, 168 h; in short: as §2
Klebsiella pneumoniae [11] = assay: Antibacterial activity against beta-lactamase-positive ESBL-negative Klebsiella pneumoniae E481 incubated up to 7 days by agar dilution method; conditions: E481, 168 h
Escherichia coli [12] = assay: Antibacterial activity against beta-lactamase-negative Escherichia coli E345 incubated up to 7 days by agar dilution method; conditions: E345, 168 h
Klebsiella pneumoniae [13] = assay: Antibacterial activity against beta-lactamase-negative Klebsiella pneumoniae E358 incubated up to 7 days by agar dilution method; conditions: E358, 168 h
Escherichia coli [14] = assay: Antibacterial activity against beta-lactamase-positive ESBL-positive Escherichia coli E446 incubated up to 7 days by agar dilution method; conditions: E446, 168 h; in short: as §2
Klebsiella pneumoniae [15] = assay: Antibacterial activity against beta-lactamase-positive ESBL-negative Klebsiella pneumoniae E472 assessed as mutant prevention concentration after overnight incubation; in short: as §1
Escherichia coli [16] = assay: Antibacterial activity against beta-lactamase-positive ESBL-positive Escherichia coli E451 incubated up to 7 days by agar dilution method; conditions: E451, 168 h; in short: as §2
Klebsiella pneumoniae [17] = assay: Antibacterial activity against beta-lactamase-positive ESBL-positive Klebsiella pneumoniae E478 incubated up to 7 days by agar dilution method; conditions: E478, 168 h
Escherichia coli [18] = assay: Antibacterial activity against beta-lactamase-positive ESBL-positive Escherichia coli E456 incubated up to 7 days by agar dilution method; conditions: E456, 168 h; in short: as §2
Escherichia coli [19] = assay: Antibacterial activity against beta-lactamase-positive ESBL-negative Escherichia coli E412 incubated up to 7 days by agar dilution method; conditions: E412, 168 h; in short: as §2
Klebsiella pneumoniae [20] = assay: Antibacterial activity against beta-lactamase-positive ESBL-negative Klebsiella pneumoniae E511 assessed as mutant prevention concentration after overnight incubation; in short: as §1
Klebsiella pneumoniae [21] = assay: Antibacterial activity against beta-lactamase-negative Klebsiella pneumoniae E419 incubated up to 7 days by agar dilution method; conditions: E419, 168 h
Escherichia coli [22] = assay: Antibacterial activity against beta-lactamase-positive ESBL-positive Escherichia coli E459 incubated up to 7 days by agar dilution method; conditions: E459, 168 h; in short: as §2
Escherichia coli [23] = assay: Antibacterial activity against beta-lactamase-negative Escherichia coli E408 assessed as mutant prevention concentration after overnight incubation
Klebsiella pneumoniae [24] = assay: Antibacterial activity against beta-lactamase-negative Klebsiella pneumoniae E361 assessed as mutant prevention concentration after overnight incubation
Klebsiella pneumoniae [25] = assay: Antibacterial activity against beta-lactamase-negative Klebsiella pneumoniae E360 assessed as mutant prevention concentration after overnight incubation
Klebsiella pneumoniae [26] = assay: Antibacterial activity against beta-lactamase-negative Klebsiella pneumoniae E417 assessed as mutant prevention concentration after overnight incubation
Klebsiella pneumoniae [27] = assay: Antibacterial activity against beta-lactamase-positive ESBL-negative Klebsiella pneumoniae E507 incubated up to 7 days by agar dilution method; conditions: E507, 168 h
In short: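 MPC determination: overnight cultures on blood trypticase soy agar at 35°C in air were resuspended in 0.9% saline, and CFU were counted on drug-free Mueller-Hinton agar. […] Growth was retested by agar dilution to confirm mutants. MPC was the lowest concentration preventing resistant-mutant growth.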

Klebsiella pneumoniae [28] = assay: Antibacterial activity against beta-lactamase-positive ESBL-negative Klebsiella pneumoniae E481 assessed as mutant prevention concentration after overnight incubation; in short: as §1
Klebsiella pneumoniae [29] = assay: Antibacterial activity against beta-lactamase-positive ESBL-negative Klebsiella pneumoniae E480 incubated up to 7 days by agar dilution method; conditions: E480, 168 h
Klebsiella pneumoniae [30] = assay: Antibacterial activity against beta-lactamase-negative Klebsiella pneumoniae E362 assessed as mutant prevention concentration after overnight incubation

C[C@@H](O)[C@H]1C(=O)N2C(C(=O)O)=C(S[C@@H]3CN[C@H](C(=O)Nc4cccc(C(=O)O)c4)C3)[C@H](C)[C@H]12
MPC (Escherichia coli [1]): 1 µg/mL | MIC (Klebsiella pneumoniae [2]): 0.016 µg/mL (≈ 0.0336 µM) | MIC (Escherichia coli [3]): 0.06 µg/mL (≈ 0.126 µM) | MPC (Klebsiella pneumoniae [4]): 0.03 µg/mL | MPC (Escherichia coli [5]): 8 µg/mL | MIC (Escherichia coli [6]): 8 µg/mL (≈ 16.8 µM) | MIC (Klebsiella pneumoniae [7]): 0.008 µg/mL (≈ 0.0168 µM) | MIC (Klebsiella pneumoniae [8]): 0.008 µg/mL (≈ 0.0168 µM) | MPC (Klebsiella pneumoniae [9]): 0.03 µg/mL | MIC (Escherichia coli [10]): 0.125 µg/mL (≈ 0.263 µM) | MIC (Klebsiella pneumoniae [11]): 4 µg/mL (≈ 8.41 µM) | MIC (Escherichia coli [12]): 0.008 µg/mL (≈ 0.0168 µM) | MIC (Klebsiella pneumoniae [13]): 0.008 µg/mL (≈ 0.0168 µM) | MIC (Escherichia coli [14]): 0.25 µg/mL (≈ 0.526 µM) | MPC (Klebsiella pneumoniae [15]): 64 µg/mL | MIC (Escherichia coli [16]): 0.06 µg/mL (≈ 0.126 µM) | MIC (Klebsiella pneumoniae [17]): 8 µg/mL (≈ 16.8 µM) | MIC (Escherichia coli [18]): 0.125 µg/mL (≈ 0.263 µM) | MIC (Escherichia coli [19]): 0.06 µg/mL (≈ 0.126 µM) | MPC (Klebsiella pneumoniae [20]): 64 µg/mL | MIC (Klebsiella pneumoniae [21]): 0.016 µg/mL (≈ 0.0336 µM) | MIC (Escherichia coli [22]): 0.03 µg/mL (≈ 0.0631 µM) | MPC (Escherichia coli [23]): 0.06 µg/mL | MPC (Klebsiella pneumoniae [24]): 0.06 µg/mL | MPC (Klebsiella pneumoniae [25]): 0.03 µg/mL | MPC (Klebsiella pneumoniae [26]): 0.016 µg/mL | MIC (Klebsiella pneumoniae [27]): 8 µg/mL (≈ 16.8 µM) | MPC (Klebsiella pneumoniae [28]): 8 µg/mL | MIC (Klebsiella pneumoniae [29]): 8 µg/mL (≈ 16.8 µM) | MPC (Klebsiella pneumoniae [30]): 0.06 µg/mL

— ChEMBL document CHEMBL1255475, “Mutant prevention concentrations of four carbapenems against gram-negative rods” (2010)
